Calls of active or inactive are those of the source. The rule behind the calls is not given here.
Experiments:
[1] = test system: Pulmonary Artery Smooth Muscle Cells; assay: Stimulation of sGC in HPASMC assessed as increase in intracellular cGMP level at 100 uM measured after 1 hr in absence of PDE5 inhibitor IBMX by cGMP-d2/europium cryptate reagent based HTRF assay relative to control; format: tissue-based; settings: Homo sapiens
How it was run: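 HPASMCs were suspended at 100,000 cells/mL in PBS with 0.2% BSA, with or without 10 µM ODQ. Compounds were added as a 6-point, 10-fold dilution series; the top 2× stock was 200 µM. Incubation was 1 h at room temperature, in triplicate. cGMP-d2 in lysis buffer and europium cryptate were then added for 1 h before HTRF reading. Three independent experiments.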

[2] = test system: Pulmonary Artery Smooth Muscle Cells; assay: Stimulation of sGC in HPASMC assessed as increase in intracellular cGMP level measured after 1 hr in presence of […] IBMX by cGMP-d2/europium cryptate reagent based HTRF assay; format: tissue-based; settings: Homo sapiens, filed as activator
How it was run: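 HPASMCs at 100 000 cells/mL in PBS with 1 mM IBMX and 0.2% BSA, with or without 10 µM ODQ. Exposed to a 6-point, 10-fold dilution series (top 200 µM, 2× stock) in triplicate for 1 h at room temperature. cGMP-d2 in lysis buffer and europium cryptate added, then 1 h at room temperature before HTRF reading. Three independent experiments averaged.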

Rattus norvegicus [3] = assay: Inhibition of vascular remodeling activity in Sprague-Dawley rat model of hypoxia-induced pulmonary artery hypertension assessed as increase in body weight at 10 mg/kg, po administered daily for 2 weeks; format: functional, organism-based
Rattus norvegicus [4] = assay: In vivo stimulation of sGC in Sprague-Dawley rat model of hypoxia-induced pulmonary artery hypertension assessed as increase in phosphorylation levels of VASP in lungs at 10 mg/kg, po administered daily for 2 weeks by Western blot analysis; format: functional, organism-based

Question: How did the Activity [1] turn out when `Cc1ccccc1COc1nc2c(cc1-c1nc(N)cc(N)n1)c(C)nn2-c1ccccc1` was run?
Answer: 5%

Question: What about the Activity [2] of the same compound?
Answer: Dose-dependent effect

Question: What about the inhibition (Rattus norvegicus [3]) of the same compound?
Answer: Active

Question: And the Activity (Rattus norvegicus [4])?
Answer: Active

— ChEMBL document CHEMBL4699492, “Discovery of Novel Pyrazolo[3,4-b] Pyridine Derivatives with Dual Activities of Vascular Remodeling Inhibition and Vasodilation for the Treatment of Pulmonary Arterial Hypertension” (J Med Chem, 2020)
